# PAX8 reporter = inhibitors of PAX8-driven TPO luciferase reporter, primary screen, RMG-I cells, single concentration | AID 652154, 2013 | 1.2% of 360,000 active | inhibition, % at 12.6 µM | SteadyGlo, 24 h;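 active = mean replicate inhibition at least 60% with every replicate also reaching 60%; inconclusive = only one of the two criteria is met; inactive = mean below 60% and not all replicates reaching 60%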;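 note: luciferase light reporting Pax8 driven TPO promoter activity; plate controls were median of neutral control wells for no effect and mitoxantrone controls for full effect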
# Glyco luc inh = increase of ERlucT glycosylation luciferase signal, primary screen, N-linked glycosylation inhibitor project, D54 ERlucT cells, luminescence, set 2; D54 ERlucT glycosylation luciferase reporter, 24 h; percent of 100 nM tunicamycin response; reporter increase, % at 12.5 µM; 0.23% of 360,000 active; AID 588692, 2011;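 active = mean luciferase reporter signal, scaled so untreated is 0 and the glycosylation-blocking control 100, at or above a set limit in every replicate; inconclusive = mean reaches the limit but not every replicate does; inactive = mean below the limit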;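 note: luciferase carries N-glycosylation sites so blocking glycosylation raises the light; 0% = median of neutral control wells and 100% = median of 100 nM tunicamycin wells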
# HIV Env fusion = inhibitors of HIV-1 Env-driven cell-cell fusion, primary screen, HeLa-JRFL effector, CEM21 target cells, luciferase. inhibition, % at 12.3 µM. 1.1% of 360,000 active;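 active = mean replicate inhibition score of at least 50 and every replicate individually at or above 50; inconclusive = only one of the two criteria met; inactive = mean below 50 and not all replicates reaching 50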;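 note: 0% = plate neutral controls and 100% = maraviroc near 300 nM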
# EWS-Fli block = EWS/Fli-driven NR0B1 reporter inhibitors, primary screen, A673 cells, NR0B1 luciferase, luminescence, MLPCN library. viability-normalised. inhibition, % at 12.6 µM. 0.67% of 350,000 active. AID 651661, 2012;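 active = mean inhibition of at least 50% after viability correction, with every replicate also passing that limit; inconclusive = mean reaches 50% but only one of two replicates passes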;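 note: firefly luciferase signal divided by Alamar Blue viability fluorescence both relative to DMSO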
# FN deposit inh = inhibitors of fibronectin matrix deposition, primary screen, AH1F cells, Alexa488-fibronectin fluorescence, plate reader; AH1F fibroblasts, overnight; inhibition, % at 12.6 µM; 0.086% of 350,000 active; AID 743247, 2014;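 active = mean inhibition across replicates of 30% or more, regardless of how many single replicates reach that level; inconclusive = mean under 30% yet at least half of replicates reach 30%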;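 note: positive control wells lacked labelled fibronectin entirely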
#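 Schedule: 1 h cell adhesion before compound, then overnight fibronectin incubation; test system: AH1F fibroblast monolayer depositing Alexa488-labelled fibronectin into matrix; quantity: 10000 AH1F cells per well; probe or stimulus: fluorescent fibronectin at 24 nM final; signal: fluorescence, ex 485 nm, em 525 nm; evaluation: percent inhibition as loss of matrix-bound fibronectin fluorescence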
# AF4-AF9 inh = inhibitors of AF4 peptide binding to AF9, primary screen, biochemical, AlphaScreen, biotin-AF4 peptide, FLAG-AF9, single point; 0.47% of 350,000 active; Protein AF-9 (Homo sapiens), P42568; inhibition, % at 10 µM; AID 651704, 2012;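 active = every replicate reaching a set inhibition limit, whatever the replicate mean, cut at about 25% in these data; inconclusive = mean inhibition reaches that limit but some replicates miss it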;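 note: 0% = plate neutral control median and 100% = total signal loss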
# Target sequence (P42568 whole entry, looked up): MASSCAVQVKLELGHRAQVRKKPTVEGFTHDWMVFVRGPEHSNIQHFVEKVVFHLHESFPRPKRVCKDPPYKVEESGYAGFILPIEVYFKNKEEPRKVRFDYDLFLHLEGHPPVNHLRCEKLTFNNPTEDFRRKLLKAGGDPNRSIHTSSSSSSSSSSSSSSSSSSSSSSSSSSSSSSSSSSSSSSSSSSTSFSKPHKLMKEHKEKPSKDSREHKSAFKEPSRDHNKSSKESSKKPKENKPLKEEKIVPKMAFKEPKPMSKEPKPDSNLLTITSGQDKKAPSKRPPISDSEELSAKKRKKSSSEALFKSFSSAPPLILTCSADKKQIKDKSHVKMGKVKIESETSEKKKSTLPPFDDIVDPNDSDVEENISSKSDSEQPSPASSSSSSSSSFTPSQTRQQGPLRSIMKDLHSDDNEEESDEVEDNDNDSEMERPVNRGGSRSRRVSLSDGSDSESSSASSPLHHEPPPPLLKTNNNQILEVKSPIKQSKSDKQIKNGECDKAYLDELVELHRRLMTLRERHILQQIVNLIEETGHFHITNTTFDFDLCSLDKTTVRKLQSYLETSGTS
# Starred values were filed as active, the others as inactive; i = inactive; ? = inconclusive; / = no result shown; [ ] = remark or other dose. In the library only some 2.5% were active in any assay of this set; here they are far more common.
SMILES,PAX8 reporter,Glyco luc inh,HIV Env fusion,EWS-Fli block,FN deposit inh,AF4-AF9 inh
CCC(=O)Nc1ccc2c(c1)C(=O)N(C)[C@@H]1CC[C@@H](CC(=O)N3CCc4ccccc4C3)O[C@@H]1CO2,2.5,/,-13.7[16.7 µM],-4.9,-5.5,-0.5
CCCC(=O)NC(c1ccccc1OC)c1ccc2cccnc2c1O (stereo not given),/,-9.1,/,/,/,/
CN(C)C(=O)c1ccc(-c2ccc3c(c2)[C@@H]2[C@@H](CCN2C(=O)C2CCOCC2)[C@@H](CO)N3C)cc1,-18.1,/,/,-16.9,1.0,-0.8
CCOc1cccc2sc(=NC(=O)c3ccco3)n(CC(=O)OC)c12,18.8,-0.6,-98.0,-13.7,6.4,-5.4
COc1ccc(CC(=O)N(Cc2ccccc2)c2ccc(C)cc2)cc1S(=O)(=O)N1CCOCC1,9.6,21.4,-6.5,-9.9,4.7,6.3
CCC(=O)N1CC2(CCN(S(C)(=O)=O)CC2)c2c(n(C)c3cc(OC)ccc23)[C@@H]1CO,/,/,/,4.6,/,6.1
c1nc(SSc2ncnc3nc[nH]c23)c2[nH]cnc2n1,19.2,106.1*,-6.0,8.1,-1.7,8.3
COc1ccc([C@@H]2[C@@H]3C(=O)N(C(C)(C)C)C(=O)[C@@H]3[C@]3(Cc4ccccc4)C(=O)N(c4cccc(C)c4)C(=O)N23)cc1,-1.1,56.0*,18.9,-3.8,-3.0,4.7
COc1ccc(CN(C)C[C@H]2Oc3c(NS(=O)(=O)c4ccc(OC)cc4)cccc3C(=O)N([C@H](C)CO)C[C@H]2C)cc1,/,/,23.0[16.7 µM],-5.6,/,0.9
COc1ccc(C(CC(=O)Nc2cc([N+](=O)[O-])ccc2OC)c2ccccc2)cc1 (stereo not given),37.8,-2.1,78.9*,6.4,1.8,1.6
COc1cc(C2C(C#N)=C(N)Oc3cc(N)ccc32)cc(OC)c1OC (stereo not given),/,31.8*,/,/,/,/
CC=Cc1ccc2n(c1=O)C[C@H]1[C@H](CO)[C@@H](C(=O)NCc3ccccc3)[C@@H]2N1CC (mixture of isomers),4.4,/,/,6.2,/,0.6
CC(=O)OC1CC2C(C)(C)C(=O)C=CC2(C)C2CCC3(C)C(c4ccoc4)OC(=O)C4OC43C12C (stereo not given),/,-3.3,/,24.1,/,7.8
CO[C@@H]1CN(C)C(=O)c2cc(NS(=O)(=O)c3cn(C)cn3)ccc2OC[C@@H](C)N(Cc2ccc(C(F)(F)F)cc2)C[C@H]1C,15.4,/,87.9*[16.7 µM],-0.8,-1.6,4.1
C[C@@H]1CCCCO[C@H](CN(C)Cc2ccc(Cl)c(Cl)c2)[C@@H](C)CN([C@H](C)CO)C(=O)c2cc(NC(=O)CCCCCC(=O)Nc3ccccc3N)ccc2O1,73.5*,/,/,9.1,-6.9,1.4
Cc1ccc(S(=O)(=O)/C(=C/Cl)NC(=O)c2ccccc2)cc1,93.9*,-1.1,23.5,/,-8.3,/
COc1ccc(N2CCN(C(=O)CCS(=O)(=O)c3ccc4c(c3)NC(=O)C(C)S4)CC2)cc1 (stereo not given),29.3,-2.4,3.5,-3.1,3.4,-5.5
C[C@H]1CCCCO[C@H](CN(C)Cc2ccc(C(F)(F)F)cc2)[C@@H](C)CN([C@@H](C)CO)C(=O)c2cc(NS(=O)(=O)c3ccc(Cl)cc3)ccc2O1,92.6*,/,15.8[16.7 µM],13.8,-24.3,-2.5
COc1ccc(C(=O)Nc2ccc(CN3C(=O)[C@]4(O[C@H](CC(=O)N5Cc6ccccc6C[C@H]5CO)[C@@H]([Si](C)(C)c5ccc(OC)cc5)[C@@H]4C)c4ccccc43)cc2)cc1,91.7*,/,21.5[16.7 µM],-1.6,/,-0.6
Cn1c(/C=C/c2ccc(Br)cc2)c([N+](=O)[O-])c(=O)n(C)c1=O,62.7*,-2.9,-24.0,-0.8,/,4.5
CC1=C(C(=O)OCc2ccc3c(c2)OCO3)C(c2ccc(F)cc2)NC(=O)N1 (stereo not given),/,-12.3,99.9*,/,14.4,/
O=C(N[C@H]1CC[C@H](CCn2cc(-c3ccc(F)cc3)nn2)O[C@@H]1CO)c1cnccn1,3.2,/,1.0[16.7 µM],-1.5,/,-1.0
Cn1c(=N)n(CC(=O)c2ccccc2)c2ccccc21,-76.9,-17.8,-102.5,65.1*,-13.1,-5.0
COc1ccc(-c2c(-c3cc(OC)c(OC)c(OC)c3)noc2C)cn1,/,29.7*,/,/,/,/
O=[N+]([O-])c1ccccc1/C=N\N1CCN(c2ccccc2)CC1,-70.3,1.6,-0.7,-39.9,/,6.6
SMILES,PAX8 reporter,Glyco luc inh,HIV Env fusion,EWS-Fli block,FN deposit inh,AF4-AF9 inh
O=C(C[C@H]1CC[C@H]2[C@@H](COC[C@@H](O)CN2Cc2ccc(F)cc2)O1)NCc1ccccc1Cl,78.7*,/,/,3.8,9.2,1.9
Cc1ccc(-c2ccc(C(=O)O)o2)cc1Cl,5.1,1.8,-4.6,-9.3,-14.3,27.0*
COc1ccc2nc(Cl)cc(Cl)c2c1,-27.7,1.1,-26.8,-12.3,8.4,-2.2
CCOc1cccc(C=NNC(=O)C(=O)Nc2cccc(C(F)(F)F)c2)c1O,69.9*,/,0.1,13.8,17.0,-0.5
COc1ccc(CN(C(=O)/C=C/C(=O)c2ccc(OC)cc2O)C(C(=O)NC2CCCCC2)c2ccncc2)cc1 (stereo not given),-8.7,-0.5,/,17.4,2.8,8.0
COc1ccc(-c2nc3c(c(SCC(=O)Nc4cccc(O)c4)n2)Cc2c(CO)cnc(C)c2O3)cc1,88.2*,5.4,2.4,/,-11.2,-0.3
Cc1cccc(OCC(=O)Nc2ccc3c(c2)nc(CCN2CCN(c4ccccn4)CC2)n3C)c1,71.3*,-4.6,13.0,/,4.6,1.9
Cc1ccc(S(=O)(=O)N(C)C[C@@H]2OCCCC[C@H](C)Oc3ccc(NS(=O)(=O)c4ccc(Cl)cc4)cc3C(=O)N([C@@H](C)CO)C[C@H]2C)cc1,29.4,/,-62.8[16.7 µM],-1.4,-1.0,-2.6
COc1ccc(NS(=O)(=O)c2ccc(C)c(NC(=O)CN3C(=O)NC4(CCCC4)C3=O)c2)cc1,-16.2,-1.3,0.2,-1.2,1.9,40.8*
Cc1ccc(S(=O)(=O)Nc2ccc3c(c2)C(=O)N([C@H](C)CO)C[C@@H](C)[C@H](CN(C)Cc2ccc(Cl)c(Cl)c2)OCCCC[C@@H](C)O3)cc1,?,/,/,-8.5,-0.5,-0.8
CC(=O)Nc1cccc(-c2cc(NC=O)c3ncc(-c4ccc(C(C)=O)cc4)n3c2)c1,70.9*,-5.5,15.6,7.1,12.9,0.0
CCCC#Cc1cnc2c(c1)C(=O)N([C@H](C)CO)C[C@@H](C)[C@H](CN(C)Cc1ccc(F)cc1)O2,/,/,13.8[16.7 µM],9.2,2.1,4.9

# From PubChem BioAssay
